Laboratory results as given in ChEMBL document CHEMBL1126041, “Leukotriene B4 receptor antagonists: the LY255283 series of hydroxyacetophenones” (J Med Chem, 1992).

Columns and labels:
[1] = target: Leukotriene B4 receptor (Homo sapiens) (UniProt Q9NPC1+Q15722); assay: Inhibition of [3H]LTB4 binding to leukotriene B4 receptor of human peripheral neutrophils (PMN) at a concentration of 0.1 uM.; assay type: protein assay
Outline: (§1)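 Neutrophils isolated by Ficoll-Hypaque centrifugation, dextran 70 sedimentation and hypotonic lysis (≥90% neutrophils, ≥90% viable), 2 × 10^7 cells/mL in Hank's balanced salt solution with 0.1% ovalbumin. Compound in DMSO plus 2.65 nM [3H]LTB4 (stock), 10 min at 4 °C. Cells spun through dibutyl/dinonyl phthalate (7:2), pellet counted by scintillation. Triplicate incubations averaged. Reported as % inhibition of specific binding; nonspecific binding taken with >2000-fold excess unlabeled LTB4.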

[2] = target: Leukotriene B4 receptor 1 (Homo sapiens) (UniProt Q15722); assay: Inhibition of [3H]LTB4 binding to leukotriene B4 receptor from human peripheral neutrophils (PMN), at a concentration of 1 uM; outline: as §1
[3] = target: Leukotriene B4 receptor 1 (Homo sapiens) (UniProt Q15722); assay: Inhibition of binding of [3H]LTB4 to the leukotriene B4 receptor of human peripheral neutrophils (PMN) at a concentration of 10 uM.; outline: as §1

Chain of Leukotriene B4 receptor 1 (Homo sapiens) (Q15722 whole entry): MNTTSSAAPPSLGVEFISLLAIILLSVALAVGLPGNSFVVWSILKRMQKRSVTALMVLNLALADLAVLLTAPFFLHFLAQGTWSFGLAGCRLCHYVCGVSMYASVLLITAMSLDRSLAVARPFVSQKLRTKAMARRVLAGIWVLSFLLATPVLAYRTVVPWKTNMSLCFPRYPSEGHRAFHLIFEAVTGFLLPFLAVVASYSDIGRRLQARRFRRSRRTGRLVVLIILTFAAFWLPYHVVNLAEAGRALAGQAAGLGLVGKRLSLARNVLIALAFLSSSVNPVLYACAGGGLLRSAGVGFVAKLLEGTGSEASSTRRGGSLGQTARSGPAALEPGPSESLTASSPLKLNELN
Chain of Leukotriene B4 receptor (Homo sapiens) (Q15722 whole entry, looked up): as the sequence (Q15722 whole entry) above
Chain of Leukotriene B4 receptor (Homo sapiens) (Q9NPC1 whole entry, looked up): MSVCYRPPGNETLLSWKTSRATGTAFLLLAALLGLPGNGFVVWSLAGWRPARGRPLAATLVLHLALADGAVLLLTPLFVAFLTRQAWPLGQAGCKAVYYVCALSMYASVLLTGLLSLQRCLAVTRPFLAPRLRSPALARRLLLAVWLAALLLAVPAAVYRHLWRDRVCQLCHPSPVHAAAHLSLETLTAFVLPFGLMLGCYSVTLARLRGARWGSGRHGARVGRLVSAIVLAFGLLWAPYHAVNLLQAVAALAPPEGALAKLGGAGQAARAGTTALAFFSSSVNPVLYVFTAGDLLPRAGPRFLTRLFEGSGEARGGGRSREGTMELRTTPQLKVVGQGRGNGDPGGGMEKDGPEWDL

- inhibition [1]: 0%
- inhibition [2]: 11%
- inhibition [3]: 7%
Compound: CCc1cc(C(C)=O)c(O)cc1OCc1ccc(C#N)cc1
